Activity calls are given as the source filed them. The calls are words filed in the database; no cut-off is given here.
Key:
[1] = Stability of the compound in PBS containing 1% Cremophor EL/1,2-propanediol (10:3, v:v) system assessed as compound degradation under dark condition; assay type: physicochemical; conditions: buffer
[2] = Absorption property of the compound in chloroform assessed as absorption coefficient by UV-visible spectrophotometric method; assay type: physicochemical
In short: (§1)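 Electronic absorption spectra recorded by UV-visible spectrophotometry at room temperature. Solvents were chloroform, isopropanol, acetonitrile, DMF, and PBS buffer containing 1% Cremophor EL/1,2-propanediol (10:3, v:v). Chloroform data were referenced to the non-halogenated parent dye.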

[3] = Dark toxicity in human SW480 cells assessed as reduction in cell viability after 3 hrs by MTT assay; assay type: cell-based
[4] = Absorption property of the compound in chloroform assessed as hypsochromic shift by measuring maximum absorption wavelength by UV-visible spectrophotometric method; assay type: physicochemical; in short: as §1
[5] = Photostability of the compound in isopropanol assessed as compound degradation irradiated with 90 mW/cm2 light; assay type: physicochemical
[6] = Emission property of the compound in chloroform assessed as maximum emission wavelength by fluorescence spectrophotometric method; assay type: physicochemical
In short: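 Fluorescence spectrum recorded in chloroform by fluorescence spectrophotometer at room temperature.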

[7] = Absorption property of the compound in isopropanol assessed as absorption coefficient by UV-visible spectrophotometric method; assay type: physicochemical; in short: as §1
[8] = Stability of the compound in acetonitrile assessed as compound degradation under dark condition; assay type: physicochemical
[9] = Photostability of the compound in acetonitrile assessed as compound degradation irradiated with 90 mW/cm2 light; assay type: physicochemical
SW480 = assay: Phototoxicity against human SW480 cells assessed as reduction in cell viability preincubated for 3 hrs followed by 54 J/cm2 light irradiation and measured after 24 hrs by MTT assay; assay type: functional, cell-based; conditions: SW480, light or radiation study
In short: (§2)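 PS formulated in PBS containing Cremophor EL/1,2-propanediol (10:3, v:v) after THF removal, filtered, with concentration confirmed by UV-Vis. Cells were grown in DMEM with 10% FBS and seeded at 3×10^3 per well overnight. They were incubated with PS for 3 h, irradiated at λ > 590 nm, kept 24 h at 37 °C, then given MTT (0.5 mg/mL, 4 h) with DMSO solubilization and A490 read-out.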

HeLa [10] = assay: Phototoxicity against human HeLa cells assessed as reduction in cell viability preincubated for 3 hrs followed by 54 J/cm2 light irradiation and measured after 24 hrs by MTT assay; assay type: functional, cell-based; conditions: light or radiation study; in short: as §2
[11] = Absorption property of the compound in acetonitrile assessed as absorption coefficient by UV-visible spectrophotometric method; assay type: physicochemical; in short: as §1
[12] = Absorption property of the compound in PBS containing 1% Cremophor EL/1,2-propanediol (10:3, v:v) system assessed as absorption coefficient by UV-visible spectrophotometric method; assay type: physicochemical; conditions: buffer; in short: as §1
[13] = Induction of singlet oxygen generation in isopropanol assessed as relative rate of DPBF degradation to MB at 1 uM irradiated with 90 mW/cm2 halogen light; assay type: functional
In short: (§3)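 Singlet oxygen generation measured with 1,3-diphenylisobenzofuran (DPBF) as scavenger. The decrease in DPBF absorbance at 411 nm was monitored over time during light irradiation, and the photodegradation rate was calculated.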

[14] = Photostability of the compound in N,N-dimethylformamide assessed as compound degradation irradiated with 90 mW/cm2 light; assay type: physicochemical
[15] = Induction of singlet oxygen generation in N,N-dimethylformamide assessed as relative rate of DPBF degradation to MB at 1 uM irradiated with 90 mW/cm2 halogen light; assay type: functional; in short: as §3
[16] = Absorption property of the compound in N,N-dimethylformamide assessed as absorption coefficient by UV-visible spectrophotometric method; assay type: physicochemical; in short: as §1
[17] = Photostability of the compound in PBS containing 1% Cremophor EL/1,2-propanediol (10:3, v:v) system assessed as compound degradation irradiated with 90 mW/cm2 light; assay type: physicochemical; conditions: buffer
[18] = Induction of singlet oxygen generation in PBS containing 1% Cremophor EL/1,2-propanediol (10:3, v:v) system assessed as relative rate of DPBF degradation to MB at 1 uM irradiated with 90 mW/cm2 halogen light; assay type: functional; in short: as §3
MCF7 = assay: Phototoxicity against human MCF7 cells assessed as reduction in cell viability preincubated for 3 hrs followed by 54 J/cm2 light irradiation and measured after 24 hrs by MTT assay; assay type: functional, cell-based; conditions: MCF7, light or radiation study; in short: as §2
[19] = Dark toxicity in human HeLa cells assessed as reduction in cell viability after 3 hrs by MTT assay; assay type: cell-based
In short: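 Compound was formulated with Cremophor EL/1,2-propanediol in PBS, filtered, and its concentration confirmed by UV-Vis. HeLa cells in DMEM with 10% FBS at 37 °C, 5% CO2 were seeded at 3×10^3 cells/well and adhered overnight. Cells were exposed to graded concentrations for 3 h without light, incubated 24 h, then MTT 0.5 mg/mL for 4 h; formazan dissolved in DMSO, A490 read.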

[20] = Dark toxicity in human MCF7 cells assessed as reduction in cell viability after 3 hrs by MTT assay; assay type: cell-based
HeLa [21] = assay: Antitumor activity against human HeLa cells xenografted in Balb/c nu/nu mouse assessed as tumor growth inhibition at 2 mg/kg, iv pretreated for 15 mins followed by 54 J/cm2 light irradiation for 10 mins and measured after 24 days; assay type: functional, organism-based
In short: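 Female Balb/c nu/nu mice with subcutaneous HeLa tumors (5×10^6 cells) reaching 80–100 mm³ on day 7 were randomized, n = 5 per group. Mice received 2 mg/kg by tail vein, or saline for controls. After 15 min the tumor was irradiated once with 54 J/cm² (75 W halogen lamp, >590 nm filter, 90 mW/cm², 10 min), unanaesthetized. Calipers every other day; V = 0.5×L×W²; body weight tracked.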

[22] = Toxicity in human HeLa cells xenografted Balb/c nu/nu mouse assessed as body weight loss at 2 mg/kg, iv pretreated for 15 mins followed by 54 J/cm2 light irradiation for 10 mins and measured for 24 days; assay type: organism-based; conditions: in vivo, 0.25 h
In short: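 Female Balb/c nu/nu mice (18-22 g) carried subcutaneous HeLa cells (about 5×10^6, right back) and were treated on day 7 at a tumor volume of 80-100 mm³. Five mice per group received a tail-vein dose; saline controls were also irradiated. Fifteen minutes later the tumor was irradiated once with a 75 W halogen lamp (590 nm cut-on, 90 mW/cm², 10 min), without anaesthesia. Body weight was recorded every other day.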

Row | SMILES | Stabilty [1] | Activity [2] | IC50 at 3 h [3] | Activity [4] | Stabilty [5] | Activity [6] | Activity [7] | Stabilty [8] | Stabilty [9] | IC50 (SW480) | IC50 (HeLa [10]) | Activity [11] | Activity [12] | fold change (FC) [13] | Stabilty [14] | fold change (FC) [15] | Activity [16] | IC50 (MCF7) | IC50 at 3 h [19] | IC50 at 3 h [20] | further results
1 | COc1ccc(C2=[N+]3C(=Nc4c(-c5ccccc5)cc(-c5ccc(OC)cc5)n4[B-]3(F)F)C(c3ccccc3)=C2Br)cc1 | Unstable | 81000 M⁻¹ cm⁻¹ | > 50 µM | 679 nm | Stable | 720 nm | 59300 M⁻¹ cm⁻¹ | Unstable | Stable | 0.28 µM | 0.27 µM | 59300 M⁻¹ cm⁻¹ | 34000 M⁻¹ cm⁻¹ | 1.1 | Unstable | 0.19 | 59300 M⁻¹ cm⁻¹ | 0.35 µM | > 50 µM | > 50 µM | Stabilty [17]: Stable; fold change (FC) [18]: 0.83
2 | COc1ccc(C2=[N+]3C(=Nc4c(-c5ccccc5)c(Br)c(-c5ccc(OC)cc5)n4[B-]3(F)F)C(c3ccccc3)=C2Br)cc1 | Unstable | 77000 M⁻¹ cm⁻¹ | > 50 µM | 679 nm | Stable | 720 nm | 59300 M⁻¹ cm⁻¹ | Unstable | Stable | 0.16 µM | 0.13 µM | 59300 M⁻¹ cm⁻¹ | 34000 M⁻¹ cm⁻¹ | 4.5 | Unstable | 0.36 | 59300 M⁻¹ cm⁻¹ | 0.15 µM | > 50 µM | > 50 µM | TGI (HeLa [21]): Active; Activity [22]: Non-Toxic; Stabilty [17]: Stable; fold change (FC) [18]: 1.9
3 | COc1ccc(C2=[N+]3C(=Nc4c(-c5ccccc5)c(I)c(-c5ccc(OC)cc5)n4[B-]3(F)F)C(c3ccccc3)=C2I)cc1 | Unstable | 74000 M⁻¹ cm⁻¹ | > 50 µM | 679 nm | Stable | 723 nm | 59300 M⁻¹ cm⁻¹ | Unstable | Stable | 1.3 µM | 0.59 µM | 59300 M⁻¹ cm⁻¹ | 34000 M⁻¹ cm⁻¹ | 7 | Unstable | 0.66 | 59300 M⁻¹ cm⁻¹ | 0.66 µM | > 50 µM | > 50 µM | Stabilty [17]: Stable; fold change (FC) [18]: 2.2
4 | C=Cc1c(C)c2cc3nc(c(CC(=O)O)c4[nH]c(cc5nc(cc1[nH]2)C(C)=C5CC)c(C)c4C(=O)O)[C@@H](CCC(=O)O)[C@@H]3C [CHLORIN E6] | – | – | > 50 µM | – | – | – | – | – | – | 3.1 µM | 1.92 µM | – | – | – | – | – | – | 3.4 µM | > 50 µM | > 50 µM | TGI (HeLa [21]): Active; Activity [22]: Toxic

Source: ChEMBL document CHEMBL4725347, “Discovery of a Monoiodo Aza-BODIPY Near-Infrared Photosensitizer: in vitro and in vivo Evaluation for Photodynamic Therapy” (J Med Chem, 2020)
